The values that follow come from ChEMBL document CHEMBL2401709 (J Med Chem, 2013).

SMILES strings stand for the structures. pIC50: −log10 of the molar value. Active and inactive are the calls of the source. The rule behind the calls is not given here.

One experiment concerns HeLa. Briefly: Cytotoxicity against human HeLa cells assessed as growth inhibition after 72 hrs by calcein AM staining-based fluoroscence assay. It counts as functional, cell-based.
The subject of the next experiment is HCT-116. Briefly: Cytotoxicity against human HCT116 cells assessed as growth inhibition after 72 hrs by calcein AM staining-based fluoroscence assay. It counts as functional, cell-based. The settings on record: HCT-116, 72 h.
The subject of another experiment is HOS. Briefly: Cytotoxicity against human HOS cells assessed as growth inhibition after 72 hrs by calcein AM staining-based fluoroscence assay. In kind it is functional, cell-based.
Experiment [1] deals with G-361. Briefly: Cytotoxicity against human G361 cells assessed as growth inhibition after 72 hrs by calcein AM staining-based fluoroscence assay. In kind it is functional, cell-based. The note with it: G-361, 72 h.
The subject of the next experiment is MCF7. Briefly: Cytotoxicity against human MCF7 cells assessed as growth inhibition after 72 hrs by calcein AM staining-based fluoroscence assay. It counts as functional, cell-based. The note with it: MCF7, 72 h.
In a further experiment the test system is K562. Briefly: Cytotoxicity against human K562 cells assessed as growth inhibition after 72 hrs by calcein AM staining-based fluoroscence assay. In kind it is functional, cell-based. The note with it: K562, 72 h.
Experiment [2] addresses Cyclin-dependent kinase 1 (Homo sapiens, UniProt P06493). Briefly: Inhibition of human recombinant CDK1.
Experiment [3] has as its target Cyclin-dependent kinase 2/cyclin E1 (Homo sapiens, UniProt P24941). Briefly: Inhibition of human recombinant CDK2/Cyclin E expressed in baculovirus infected sf9 cells using histone H1 as substrate.
Experiment [4] deals with G-361. Briefly: Induction of apoptosis in human G361 cells assessed as decrease in Mcl-1 at 300 nM after 24 hrs by immunoblotting analysis. In kind it is functional, cell-based. In short, it runs like this:
(§1)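 Treated G361 cells harvested into Laemmli sample buffer. Proteins resolved by SDS-PAGE and blotted to nitrocellulose. Membranes blocked, probed overnight with specific primary antibodies, then peroxidase-conjugated secondaries. ECL detection by CCD camera. Actin served as loading control.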

Experiment [5] has as its target Cyclin-dependent kinase 2/cyclin E1 (Homo sapiens) (UniProt P24864+P24941). Briefly: Ratio of roscovitine IC50 to compound IC50 for human recombinant CDK2/Cyclin E. It counts as protein-complex assay.
Experiment [6] concerns the target Cyclin-dependent kinase 9 (Homo sapiens) (UniProt P50750). Briefly: Inhibition of CDK9-mediated RNA polymerase 2 phosphorylation at ser2 in human G361 cells at 300 nM after 24 hrs by immunoblotting analysis. The settings on record: G-361. In kind it is cell-based. Put shortly: as §1
In the next experiment the target is CDK2/CDK4 (Homo sapiens) (UniProt P11802+P24941). Briefly: Inhibition of CDK2/4-mediated retinoblastoma protein phosphorylation at ser780 in human G361 cells at 300 nM after 24 hrs by immunoblotting analysis. It counts as cell-based. The note with it: G-361. Put shortly: as §1
Experiment [7] concerns G-361. Briefly: Induction of apoptosis in human G361 cells assessed as decrease in Mcl-1 protein level at 300 nM after 24 hrs by immunoblotting analysis. In kind it is functional, cell-based. Put shortly: as §1
The test system of experiment [8] is G-361. Briefly: Induction of apoptosis in human G361 cells assessed as induction of PARP-1 clevage at 300 nM after 24 hrs by immunoblotting analysis. In kind it is functional, cell-based. In short, it runs like this:
as §1

For experiment [9], the system named is G-361. Briefly: Induction of apoptosis in human G361 cells assessed as induction of caspase-9 clevage at 300 nM after 24 hrs by immunoblotting analysis. In kind it is functional, cell-based. Put shortly: as §1
For experiment [10], the system named is G-361. Briefly: Induction of apoptosis in human G361 cells assessed as induction of caspase-3 clevage at 300 nM after 24 hrs by immunoblotting analysis. In kind it is functional, cell-based. Put shortly: as §1
In experiment [11] the test system is G-361. Briefly: Induction of apoptosis in human G361 cells assessed as induction of caspase-7 clevage at 300 nM after 24 hrs by immunoblotting analysis. It counts as functional, cell-based. Put shortly:
as §1

The test system of experiment [12] is G-361. Briefly: Induction of apoptosis in human G361 cells assessed as caspase 9 activation using Ac-DEHD-AMC as substrate at 300 nM after 24 hrs by fluorimetry assay. It counts as functional, cell-based. The settings on record: in the assay text read “Ac-LEHD-AMC” for “Ac-DEHD-AMC”. Put shortly:
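G361 lysates were made in CHAPS extraction buffer, pH 7.4, clarified at 10000g, and protein-equalized. They were incubated 24 h with 100 μM Ac-LEHD-AMC in 100 mM HEPES pH 7.5, 0.5 mM EDTA, 20% glycerol, 5 mM DTT. AMC fluorescence read at 355/460 nm (ex/em).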

For experiment [13], the system named is G-361. Briefly: Induction of apoptosis in human G361 cells assessed as caspase 3/7 activation using Ac-DEVD-AMC as substrate at 300 nM after 24 hrs by fluorimetry assay. It counts as functional, cell-based.

Sequence of Cyclin-dependent kinase 1 (P06493 whole entry): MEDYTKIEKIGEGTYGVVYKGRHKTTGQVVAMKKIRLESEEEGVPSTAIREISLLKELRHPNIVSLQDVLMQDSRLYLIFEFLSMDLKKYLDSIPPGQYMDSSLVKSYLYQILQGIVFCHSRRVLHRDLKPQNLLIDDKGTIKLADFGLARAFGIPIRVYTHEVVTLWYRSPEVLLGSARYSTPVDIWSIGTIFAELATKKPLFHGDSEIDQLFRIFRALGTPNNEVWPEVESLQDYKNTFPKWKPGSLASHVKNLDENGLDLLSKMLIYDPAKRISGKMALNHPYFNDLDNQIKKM
Sequence of Cyclin-dependent kinase 9 (Homo sapiens) (P50750 whole entry): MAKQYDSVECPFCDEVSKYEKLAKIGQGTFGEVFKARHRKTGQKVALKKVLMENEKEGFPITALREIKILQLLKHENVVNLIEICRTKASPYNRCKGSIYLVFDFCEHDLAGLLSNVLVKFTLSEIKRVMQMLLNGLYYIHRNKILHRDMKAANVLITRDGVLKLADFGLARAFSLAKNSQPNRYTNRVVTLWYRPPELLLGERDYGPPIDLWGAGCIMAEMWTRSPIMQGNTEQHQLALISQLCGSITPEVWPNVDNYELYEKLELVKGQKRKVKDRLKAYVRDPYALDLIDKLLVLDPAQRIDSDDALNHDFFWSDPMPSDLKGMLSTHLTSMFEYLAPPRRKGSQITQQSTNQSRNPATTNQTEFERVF

With `CC(C)(O)CNc1nc(NCc2ccc(-c3ccco3)nc2)c2ncn(C3CCCC3)c2n1`, the pIC50 with HeLa is 6.18; in the experiment with HCT-116, 5.90; in the experiment on HOS, 6.25; in the experiment with G-361 [1], 5.68; with MCF7 it was 5.88; in the experiment with K562, 5.85. For the same compound, the pIC50 was 6.26 in experiment [2] and 6.92 in [3].
For the compound `NC1CCC(Nc2nc(NCc3cc(Cl)ccc3O)c3ncn(C4CCCC4)c3n2)CC1` (stereo unspecified), the pIC50 was 6.12 in the experiment with HeLa; 6.46 in the experiment with HCT-116; 6.31 in the experiment with HOS; 6.41 in the experiment on G-361 [1]; 6.37 in the experiment on MCF7; 6.16 with K562. Further, the results for the pIC50 in [2] and in experiment [3] were 7.64 and 8.10, respectively.
For `CC(C)(O)CNc1nc(NCc2ccc(-c3ccco3)cc2)c2ncn(C3CCCC3)c2n1`, the pIC50 was 4.83 with HeLa; 4.78 in the experiment with HCT-116; 4.67 with HOS; 4.76 with G-361 [1]; 4.82 in the experiment with MCF7; 4.77 with K562. For the same compound, the pIC50 is below 6.00 in experiment [2] and 6.32 in experiment [3].
For the compound `NC1CCC(Nc2nc(NCc3ccc(-c4ccoc4)nc3)c3ncn(C4CCCC4)c3n2)CC1` (stereo unspecified), the outcome with G-361 [4], in the experiment on G-361 [7], in the experiment with G-361 [8], in the experiment on G-361 [9], in the experiment with G-361 [10] and in the experiment on G-361 [11] was Active. Moreover, the outcome in the experiment with G-361 [12] and with G-361 [13] was Active. Further, the Ratio IC50 in experiment [5] worked out at 20. Further, in experiment [6], the “Inhibition of RNA polymerase II Ser2 phosphorylation (qualitative)” value was “Active”. Moreover, the inhibition entry on CDK2/CDK4 (Homo sapiens) was “Active”. For the same compound, the pIC50 in the experiment with HeLa was 7.82; with HCT-116, 7.34; in the experiment on HOS, 7.62; with G-361 [1] it was 7.01; with MCF7 it was 7.49; with K562, 7.25. Also, in [3], the negative-log IC50 (pIC50) was 8.10.
Regarding `NC1CCC(Nc2nc(NCc3ccc(-c4ccccc4O)cc3)c3ncn(C4CCCC4)c3n2)CC1` (stereo unspecified), the pIC50 with HeLa is 5.38; in the experiment with HCT-116, 5.36; with HOS, 5.94; in the experiment with G-361 [1], 5.38; in the experiment with MCF7 it was 5.54; in the experiment on K562, 5.58. The pIC50 in experiment [2] was 6.11; in experiment [3], 7.17.
`Nc1ccccc1CNc1nc(NC2CCC(N)CC2)nc2c1ncn2C1CCCC1` (stereo unspecified): the pIC50 in the experiment on HeLa is 5.99; with HCT-116, 5.64; with HOS, 5.69; in the experiment with G-361 [1], 5.68; in the experiment on MCF7 it was 5.63; with K562, 5.39. The pIC50 is 7.03 in experiment [2] and 7.74 in [3].
In the case of `NC1CCC(Nc2nc(NCc3ccc(-c4cccs4)nc3)c3ncn(C4CCCC4)c3n2)CC1` (stereo unspecified), the outcome in the experiment with G-361 [4], with G-361 [7], with G-361 [8], with G-361 [9], with G-361 [10] and with G-361 [11] was Active. The outcome in the experiment on G-361 [12] and in the experiment on G-361 [13] was Active. Further, the Ratio IC50 in [5] worked out at 20. In addition, in experiment [6], the “Inhibition of RNA polymerase II Ser2 phosphorylation (qualitative)” value was “Active”. The inhibition entry on CDK2/CDK4 (Homo sapiens) is “Active”. For the same compound, the pIC50 in the experiment with HeLa is 7.40; in the experiment with HCT-116, 7.01; in the experiment on HOS, 7.49; with G-361 [1], 6.82; in the experiment on MCF7 it was 7.04; with K562, 7.00. Moreover, in experiment [3], the pIC50 was 8.40.
